Test results reported in ChEMBL document CHEMBL4699552, “Paecilosetin Derivatives as Potent Antimicrobial Agents from Isaria farinosa” (J Nat Prod, 2020).
pIC50: −log10 of the molar value.

Key:
Staphylococcus aureus [1] = assay: Antimicrobial activity against methicillin-resistant Staphylococcus aureus ATCC 33591 assessed as reduction in microbial growth after 24 hrs by microdilution method; assay type: functional
How it was run: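 Broth microdilution per CLSI M7; test range 256 to 0.5 µg/mL; plates incubated at 35 °C and read at 24 h for bacteria; MIC taken as lowest concentration preventing visible growth in the wells; run in duplicate.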

Staphylococcus aureus [2] = assay: Antimicrobial activity against methicillin-sensitive Staphylococcus aureus ATCC 29213 assessed as reduction in microbial growth after 24 hrs by microdilution method; assay type: functional
How it was run: (§1)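 Bacterial MICs by CLSI M7 broth microdilution on ATCC strains. Concentrations ran from 256 to 0.5 µg/mL, with 24 h incubation at 35 °C. MIC is the lowest concentration with no visible growth. Duplicate assays.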

Candida albicans [3] = assay: Antifungal activity against Candida albicans ATCC 10231 assessed as reduction in microbial growth after 48 h by microdilution method; settings: ATCC 10231, 48 h
Escherichia coli = assay: Antimicrobial activity against Escherichia coli ATCC 25922 assessed as reduction in microbial growth after 24 hrs by microdilution method; assay type: functional; how it was run: as §1
MRC5 = assay: Cytotoxicity against human MRC5 cells assessed as reduction in cell viability after 72 hrs by CellTiter Glo assay; assay type: cell-based; settings: MRC5, 72 h
How it was run: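 Lung fibroblasts from ATCC, grown in DMEM with 10% FCS and 1% glutamine at 37 °C under 5% CO2, were seeded at 3 × 10^3 cells/well. After 24 h they were dosed at 10 final concentrations by serial dilution in medium, with vehicle controls. After 72 h, viability was read by CellTiter Glo luminescence (15 min). Triplicate runs; IC50 from four- or five-parameter logistic fits.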

Trichophyton rubrum = assay: Antifungal activity against Trichophyton rubrum SNB-TR1 assessed as reduction in microbial growth after 5 days by microdilution method; assay type: functional; settings: SNB-TR1, 120 h, time 5 day
How it was run: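 CLSI M38 broth microdilution on a clinical dermatophyte isolate. Serial dilutions from 256 to 0.5 µg/mL, incubated at 35 °C and read after 5 days. MIC is the lowest concentration preventing visible growth. Run in duplicate.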

Candida albicans [4] = assay: Antifungal activity against Candida albicans ATCC 10231 assessed as reduction in microbial growth after 5 days by microdilution method; assay type: functional; settings: ATCC 10231, 120 h, time 5 day

## C/C=C/[C@@H]1C=C[C@@H]2C[C@H](C)CC[C@H]2[C@]1(C)/C(O)=C1\C(=O)N[C@@H]([C@H](C)O)C1=O
Staphylococcus aureus [1]
  MIC: 2 µg/mL
Staphylococcus aureus [2]
  MIC: 2 µg/mL
Candida albicans [3]
  MIC: 16 µg/mL
Escherichia coli
  MIC: > 256 µg/mL
MRC5
  pIC50: 4.40
Trichophyton rubrum
  MIC: 32 µg/mL

## C/C=C/[C@@H]1C=C[C@@H]2C[C@H](CO)CC[C@H]2[C@]1(C)/C(O)=C1\C(=O)N[C@@H]([C@H](C)O)C1=O
Staphylococcus aureus [1]
  MIC: > 256 µg/mL
Staphylococcus aureus [2]
  MIC: > 256 µg/mL
Candida albicans [3]
  MIC: > 256 µg/mL
Escherichia coli
  MIC: 256 µg/mL
Trichophyton rubrum
  MIC: > 256 µg/mL

## OC(Cn1cncn1)(Cn1cncn1)c1ccc(F)cc1F [FLUCONAZOLE]
Candida albicans [4]
  MIC: 1 µg/mL
Trichophyton rubrum
  MIC: 4 µg/mL

## Cc1onc(-c2ccccc2)c1C(=O)N[C@@H]1C(=O)N2[C@@H]1SC(C)(C)[C@@H]2C(=O)O [OXACILLIN]
Staphylococcus aureus [2]
  MIC: 0.25 µg/mL

## C/C=C1\NC(=O)C(C(=O)[C@@]2(C)[C@@H]3CC[C@@H](C)C[C@H]3C=C[C@H]2/C=C/C)=C1O
Staphylococcus aureus [1]
  MIC: 1 µg/mL
Staphylococcus aureus [2]
  MIC: 2 µg/mL
Candida albicans [3]
  MIC: 32 µg/mL
Escherichia coli
  MIC: > 256 µg/mL
MRC5
  pIC50: 4.62
Trichophyton rubrum
  MIC: 32 µg/mL

## C/C=C/[C@@H]1C=C[C@@H]2C[C@H](C)CC[C@H]2[C@]1(C)/C(O)=C1\C(=O)N[C@@H]([C@@H](C)O)C1=O
Staphylococcus aureus [1]
  MIC: 16 µg/mL
Staphylococcus aureus [2]
  MIC: 8 µg/mL
Candida albicans [3]
  MIC: 128 µg/mL
Escherichia coli
  MIC: > 256 µg/mL
MRC5
  pIC50: 4.30
Trichophyton rubrum
  MIC: 64 µg/mL

## GENTAMICIN
Escherichia coli
  MIC: 8 µg/mL

## C/C=C/[C@@H]1C=C[C@@H]2C[C@H](CO)CC[C@H]2[C@]1(C)/C(O)=C1\C(=O)N[C@@H]([C@@H](C)O)C1=O
Staphylococcus aureus [1]
  MIC: > 256 µg/mL
Staphylococcus aureus [2]
  MIC: > 256 µg/mL
Candida albicans [3]
  MIC: > 256 µg/mL
Escherichia coli
  MIC: > 256 µg/mL
Trichophyton rubrum
  MIC: > 256 µg/mL

## C/C=C1\NC(=O)C(C(=O)[C@@]2(C)[C@@H]3CC[C@@H](CO)C[C@H]3C=C[C@H]2/C=C/C)=C1O
Staphylococcus aureus [1]
  MIC: 128 µg/mL
Staphylococcus aureus [2]
  MIC: 64 µg/mL
Candida albicans [3]
  MIC: > 256 µg/mL
Escherichia coli
  MIC: > 256 µg/mL
MRC5
  pIC50: 3.97
Trichophyton rubrum
  MIC: > 256 µg/mL
